Reference: ChEMBL document CHEMBL1275524, “Activities of antifungal agents against yeasts and filamentous fungi: assessment according to the methodology of the European Committee on Antimicrobial Susceptibility Testing” (2008)
≈ marks a conversion by molar mass, not a printed value.

Experiments:
Curvularia australiensis = assay: Antifungal activity against Bipolaris australiensis by EUCAST method; type: functional
In short: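 Dematiaceous fungi were tested by the EUCAST spore-forming mold reference procedure: flat-bottom microdilution plates, RPMI 1640 plus 2% glucose, inoculum 2 × 105 to 5 × 10^5 CFU/ml. Endpoints were read visually at 24 and 48 h. Polyenes and azoles: 100% growth reduction vs drug-free control. CPF: minimum effective concentration. Run in duplicate and repeated twice.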

Aspergillus fumigatus = assay: Antifungal activity against Aspergillus fumigatus; type: functional
[1] = tested on: Meyerozyma guilliermondii; assay: Antifungal activity against Candida guilliermondii; type: functional
In short: (§1)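 Broth microdilution in flat-bottom plates in RPMI 1640 with 2% glucose; inoculum 0.5 × 105 to 2.5 × 10^5 CFU/ml. MICs were read spectrophotometrically at 24 h. AMB endpoint: ≥90% growth reduction vs drug-free control well. Azole and CPF endpoint: 50% reduction in optical density. MFC was taken as the lowest concentration giving 99% killing.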

Clavispora lusitaniae = assay: Antifungal activity against Candida lusitaniae; type: functional; in short: as §1
Fusarium solani [2] = assay: Antifungal activity against Fusarium solani; type: functional
Fusarium oxysporum [3] = assay: Antifungal activity against Fusarium oxysporum by EUCAST method; type: functional
Mucor hiemalis = assay: Antifungal activity against Mucor hiemalis by EUCAST method; type: functional
Saccharomyces cerevisiae = assay: Antifungal activity against Saccharomyces cerevisiae; type: functional
In short: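 Broth microdilution following EUCAST for fermentative yeasts, in flat-bottom plates with RPMI 1640 plus 2% glucose. Inoculum was 0.5 × 10^5 to 2.5 × 10^5 CFU/ml. End points were read spectrophotometrically at 24 h: ≥90% growth reduction versus a drug-free control for amphotericin B, and 50% OD reduction for azoles and caspofungin. MFC was the lowest concentration giving 99% killing.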

Candida tropicalis = assay: Antifungal activity against Candida tropicalis by EUCAST method; type: functional; in short: as §1
Fusarium solani [4] = assay: Antifungal activity against Fusarium solani by EUCAST method; type: functional
Mucor = assay: Antifungal activity against Mucor species by EUCAST method; type: functional
Lichtheimia corymbifera [5] = assay: Antifungal activity against Absidia corymbifera by EUCAST method; type: functional
Penicillium sp. = assay: Antifungal activity against Penicillium species by EUCAST method; type: functional
Talaromyces marneffei [6] = assay: Antifungal activity against Penicillium marneffei; type: functional
Rhizopus arrhizus = assay: Antifungal activity against Rhizopus oryzae; type: functional
In short: (§2)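 Broth microdilution following the EUCAST reference procedure for spore-forming moulds, in flat-bottom plates with RPMI 1640 plus 2% glucose. Inoculum was 2 × 10^5 to 5 × 10^5 CFU/ml. MICs were read visually at 24 and 48 h as 100% growth reduction versus a drug-free control for polyenes and azoles. MEC was used for caspofungin. Tests were run in duplicate and repeated twice.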

[7] = tested on: Meyerozyma guilliermondii; assay: Antifungal activity against Candida guilliermondii by EUCAST method; type: functional; in short: as §1
[8] = Antifungal activity against Rhizopus microsporus var. oligosporus; type: functional; in short: as §2
Rhizopus = assay: Antifungal activity against Rhizopus species; type: functional; in short: as §2
Lichtheimia corymbifera [9] = assay: Antifungal activity against Absidia corymbifera; type: functional
Talaromyces marneffei [10] = assay: Antifungal activity against Penicillium marneffei by EUCAST method; type: functional
[11] = Antifungal activity against Cryptococcus neoformans var. neoformans; type: functional; details: Cryptococcus deneoformans
In short: (§3)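 EUCAST yeast microdilution, modified for nonfermentative yeasts: plates were sealed and agitated at 350 rpm and 30°C for 48 h.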

Aspergillus flavus = assay: Antifungal activity against Aspergillus flavus by EUCAST method; type: functional
Fusarium oxysporum [12] = assay: Antifungal activity against Fusarium oxysporum; type: functional
Absidia = assay: Antifungal activity against Absidia species; type: functional
Candida parapsilosis = assay: Antifungal activity against Candida parapsilosis; type: functional; details: Lodderomyces parapsilosis; in short: as §1
Lomentospora prolificans = assay: Antifungal activity against Scedosporium prolificans; type: functional; in short: as §2
Candida albicans = assay: Antifungal activity against Candida albicans; type: functional; in short: as §1
[13] = Antifungal activity against Cryptococcus neoformans var. neoformans by EUCAST method; type: functional; details: Cryptococcus deneoformans; in short: as §3
Cryptococcus gattii = assay: Antifungal activity against Cryptococcus neoformans var. gattii; type: functional, Cryptococcus bacillisporus; in short: as §3
Aspergillus niger = assay: Antifungal activity against Aspergillus niger; type: functional
Cunninghamella = assay: Antifungal activity against Cunninghamella species; type: functional
Sporothrix schenckii = assay: Antifungal activity against Sporothrix schenckii by EUCAST method; type: functional; in short: as §2
Geotrichum candidum = assay: Antifungal activity against Geotrichum candidum; type: functional
Scedosporium apiospermum = assay: Antifungal activity against Scedosporium apiospermum; type: functional; in short: as §2
Nakaseomyces glabratus = assay: Antifungal activity against Candida glabrata; type: functional; in short: as §1
Pichia kudriavzevii = assay: Antifungal activity against Candida krusei by EUCAST method; type: functional; in short: as §1

## CC[C@@H]([C@H](C)O)n1ncn(-c2ccc(N3CCN(c4ccc(OC[C@@H]5CO[C@@](Cn6cncn6)(c6ccc(F)cc6F)C5)cc4)CC3)cc2)c1=O [POSACONAZOLE]
Curvularia australiensis
  MIC: 0.12 µg/mL (≈ 0.171 µM)
Aspergillus fumigatus
  MFC: 0.5 µg/mL (≈ 0.713 µM)
[1]
  MFC: 0.25 µg/mL (≈ 0.357 µM)
Clavispora lusitaniae
  MFC: 0.06 µg/mL (≈ 0.0856 µM)
Fusarium solani [2]
  MFC: > 8 µg/mL
Fusarium oxysporum [3]
  MIC: 0.12 µg/mL (≈ 0.171 µM)
Mucor hiemalis
  MIC: 1.33 µg/mL (≈ 1.9 µM)
Saccharomyces cerevisiae
  MFC: > 4 µg/mL
Candida tropicalis
  MIC: 0.12 µg/mL (≈ 0.171 µM)
Fusarium solani [4]
  MIC: 1 µg/mL (≈ 1.43 µM)
Mucor
  MIC: 0.72 µg/mL (≈ 1.03 µM)
Lichtheimia corymbifera [5]
  MIC: 0.29 µg/mL (≈ 0.414 µM)
Penicillium sp.
  MIC: 0.05 µg/mL (≈ 0.0713 µM)
Talaromyces marneffei [6]
  MFC: 0.25 µg/mL (≈ 0.357 µM)
Rhizopus arrhizus
  MFC: 2 µg/mL (≈ 2.85 µM)
[7]
  MIC: 0.45 µg/mL (≈ 0.642 µM)
[8]
  MFC: > 8 µg/mL
Rhizopus
  MFC: > 2 µg/mL
Lichtheimia corymbifera [9]
  MFC: 2 µg/mL (≈ 2.85 µM)
Talaromyces marneffei [10]
  MIC: 0.06 µg/mL (≈ 0.0856 µM)
[11]
  MFC: 0.125 µg/mL (≈ 0.178 µM)
Aspergillus flavus
  MIC: 0.21 µg/mL (≈ 0.3 µM)
Fusarium oxysporum [12]
  MFC: 0.25 µg/mL (≈ 0.357 µM)
Absidia
  MFC: 0.5 µg/mL (≈ 0.713 µM)
Candida parapsilosis
  MFC: 0.06 µg/mL (≈ 0.0856 µM)
Lomentospora prolificans
  MFC: > 8 µg/mL
Candida albicans
  MFC: 0.12 µg/mL (≈ 0.171 µM)
[13]
  MIC: 0.14 µg/mL (≈ 0.2 µM)
Cryptococcus gattii
  MFC: 0.125 µg/mL (≈ 0.178 µM)
Aspergillus niger
  MFC: 1 µg/mL (≈ 1.43 µM)
Cunninghamella
  MFC: 2 µg/mL (≈ 2.85 µM)
Sporothrix schenckii
  MIC: 0.25 µg/mL (≈ 0.357 µM)
Geotrichum candidum
  MFC: > 8 µg/mL
Scedosporium apiospermum
  MFC: 1 µg/mL (≈ 1.43 µM)
Nakaseomyces glabratus
  MFC: > 4 µg/mL
Pichia kudriavzevii
  MIC: 0.68 µg/mL (≈ 0.97 µM)
